From ChEMBL document CHEMBL4808178 (J Med Chem, 2021)
Calls of active or inactive are those of the source. No cut-off for these calls is given here.

Legend:
[1] = Clearance in Sprague-Dawley rat at 25 mg/kg, po measured up to 48 hrs by LC-MS/MS analysis; type: ADME, organism-based; conditions: in vivo
Procedure, shortened: (§1)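 Overnight-fasted male SD rats (about 250−270 g), three per group, single oral 25 mg/kg; test compound suspended in 5% CMC-Na, control as sodium salt in phosphate buffer. Blood sampled 0.25–48 h, plasma by centrifugation, stored −40 °C, quantified by LC−MS/MS against plasma standard curve (3–3000 ng/mL) with internal standard; model-fitted PK parameters.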

[2] = MRT(0 to infinity) in Sprague-Dawley rat at 25 mg/kg, po measured up to 48 hrs by LC-MS/MS analysis; type: ADME, organism-based; conditions: in vivo
Procedure, shortened: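 Overnight-fasted male SD rats (250−270 g, n = 3/group), single oral 25 mg/kg in 5% CMC-Na (reference sodium salt in phosphate buffer); plasma at 0.25–48 h (12 timepoints), stored −40 °C; LC−MS/MS with internal-standard calibration 3–3000 ng/mL; parameters fitted by model.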

HCT-116 [3] = experiment: Induction of apoptosis in human HCT116 cells assessed as late apoptotic cells at 20 uM after 24 hrs by annexin V-FITC/propidium iodide staining based flow cytometry (reference value: 5.1%); type: functional
HCT-116 [4] = experiment: Inhibition of cell stemness in human HCT116 cells assessed as reduction in SOX2 mRNA transcription levels at 20 uM after 24 hrs by RT-qPCR analysis; type: functional, cell-based
Procedure, shortened: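 Sorted ALDH⁺ HCT-116 cells treated 24 h; TRIZOL RNA, one-step RT-qPCR (RT 10 min 55 °C; 95 °C 1 min; 39 cycles 95 °C 10 s/60 °C 30 s) with melting-curve check; β-actin reference; fold change by 2^−ΔΔCt; t test, mean ± SD, n = 3.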

[5] = AUC(0 to infinity) in Sprague-Dawley rat at 25 mg/kg, po measured up to 48 hrs by LC-MS/MS analysis; type: ADME, organism-based; parameters: route oral, dose 25 mg/kg, time <=48; conditions: in vivo; procedure, shortened: as §1
[6] = Toxicity in BALB/c mouse xenografted with human HCT116 cells assessed as change in body weight at 60 to 90 mg/kg, po administered twice daily for 4 weeks and measured every 3 days; type: organism-based, HCT-116; conditions: in vivo, 672 h, dose 60-90 mg/kg
Procedure, shortened: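 Male 5-week BALB/c nude mice (16−18 g), 0.2 mL of 5 × 10⁷ cells/mL HCT-116 injected into right armpit; at ~100 mm³ randomized, 5/group; intragastric 60 or 90 mg/kg twice daily for 4 weeks; tumor volume and body weight every 3 days; after sacrifice heart, liver, spleen, lung, kidney HE-stained.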

HCT-116 [7] = experiment: Inhibition of cell stemness in human HCT116 cells assessed as reduction in number of tumor spheres at 5 uM after 10 days by microscopic analysis; type: functional, cell-based; conditions: time 10.0 day
Procedure, shortened: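 Sorted ALDH⁺ HCT-116 cells, 800/well, in serum-free DMEM with B27 (1:50), EGF 20 ng/mL, β-FGF 10 ng/mL; co-incubated with compound (5 μM) or DMSO vehicle for 10 days; sphere number, diameter and morphology scored from microscopy images; mean ± SD, n = 3.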

[8] = target: Dual specificity protein kinase CLK2 (Homo sapiens, UniProt P49760); experiment: Inhibition of CLK2 (unknown origin) assessed as residual activity at 1 uM relative to control
Procedure, shortened: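 Single-concentration screen at 1 μmol/L against a panel of 208 kinases, run as a commercial service; activity expressed relative to control.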

[9] = target: T1, Tyrosine-protein kinase ZAP-70 (Homo sapiens) (UniProt P43403); experiment: Inhibition of ZAP70 (unknown origin) assessed as residual activity at 1 uM relative to control
T1 sequence (whole entry): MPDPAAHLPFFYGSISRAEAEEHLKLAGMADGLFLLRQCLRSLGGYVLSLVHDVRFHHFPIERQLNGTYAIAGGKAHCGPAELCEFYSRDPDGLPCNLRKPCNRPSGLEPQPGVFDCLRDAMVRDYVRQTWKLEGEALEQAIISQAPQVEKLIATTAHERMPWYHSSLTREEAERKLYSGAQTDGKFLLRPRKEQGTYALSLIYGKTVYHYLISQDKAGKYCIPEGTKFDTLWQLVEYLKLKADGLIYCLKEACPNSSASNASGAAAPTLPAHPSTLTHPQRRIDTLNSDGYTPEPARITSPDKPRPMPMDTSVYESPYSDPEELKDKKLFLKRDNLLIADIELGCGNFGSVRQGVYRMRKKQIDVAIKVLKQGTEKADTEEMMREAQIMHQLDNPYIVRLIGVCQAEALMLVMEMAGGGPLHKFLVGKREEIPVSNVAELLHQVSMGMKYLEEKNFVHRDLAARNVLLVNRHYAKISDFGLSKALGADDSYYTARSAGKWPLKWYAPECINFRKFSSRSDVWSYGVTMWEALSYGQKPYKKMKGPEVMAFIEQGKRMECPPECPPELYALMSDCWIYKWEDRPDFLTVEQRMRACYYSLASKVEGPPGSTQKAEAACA
Procedure, shortened: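 Commercial profiling service against a 208-kinase panel; single concentration 1 μmol/L; residual kinase activity expressed relative to control.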

HCT-116 [10] = experiment: Effect on Wnt/beta-Catenin signaling in human HCT116 cells assessed as downregulation of beta-catenin protein level at 5 to 20 uM after 24 hrs by Western blotting analysis; type: functional, cell-based; conditions: dose 5-20 µM
Procedure, shortened: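 HCT-116 cells at 2 × 10⁵ cells/mL in DMEM/10% FBS, grown 12 h at 37 °C, then treated 24 h (vehicle DMSO). Lysates quantified by BCA, run on 10% SDS-PAGE, PVDF transfer, blocked in 5% milk/TBST, primary antibodies 4 °C overnight, HRP secondary 2 h, chemiluminescent detection; normalized to β-actin, n = 3.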

Sequence of Dual specificity protein kinase CLK2 (P49760 whole entry, looked up): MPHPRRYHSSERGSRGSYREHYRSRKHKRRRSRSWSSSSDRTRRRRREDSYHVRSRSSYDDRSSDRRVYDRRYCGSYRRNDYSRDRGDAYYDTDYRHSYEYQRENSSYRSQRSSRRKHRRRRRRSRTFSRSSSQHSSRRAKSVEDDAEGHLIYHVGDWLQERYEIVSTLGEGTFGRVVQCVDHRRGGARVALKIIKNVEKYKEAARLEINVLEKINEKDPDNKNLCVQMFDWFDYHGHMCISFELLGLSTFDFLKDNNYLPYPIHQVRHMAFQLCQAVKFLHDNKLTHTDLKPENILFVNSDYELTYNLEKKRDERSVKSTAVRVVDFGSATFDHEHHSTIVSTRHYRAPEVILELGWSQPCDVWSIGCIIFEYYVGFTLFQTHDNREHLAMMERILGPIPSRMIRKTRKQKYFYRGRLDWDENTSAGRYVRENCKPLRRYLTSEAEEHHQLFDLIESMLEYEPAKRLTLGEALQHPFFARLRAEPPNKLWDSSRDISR

## O=C(NCCO)c1ccc2c(c1)nc(Nc1cccc(Cl)c1)c1ccncc12
[1]
  CL/F: 10 mL/min/kg
[2]
  MRT inf: 6.26 h
HCT-116 [3]
  Activity: 32.9%
HCT-116 [4]
  inhibition: Active
[5]
  AUC(0-inf): 41500 ng·h/mL
[6]
  Activity: Non-Toxic
HCT-116 [7]
  inhibition: Active
[8]
  Activity: 22.1%
[9]
  Activity: 26%
HCT-116 [10]
  Activity: Active
